From publication PMC8524144 (International Journal of Pharmaceutics: X, 2021)

Legend:
trypsin = conditions: ref Werle et al. (2006); cited from earlier work
aminopeptidase N = conditions: ref Werle et al. (2006); cited from earlier work
elastase = conditions: ref Werle et al. (2006); cited from earlier work
[1] = test system: membrane-bound peptidases; conditions: ref Werle et al. (2006); cited from earlier work
[2] = In vitro stability of hPTH; assay type: physicochemical
In short: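 Peptide (1.0 mg teriparatide acetate per mL in 50 mM Tris, pH 6.5, no SBTI) mixed 1:1 with enzyme-free Tris buffer and incubated at 37 °C with shaking. Samples were taken at 2, 5, 10, 15, 30 and 60 min and quenched with an equal volume of 0.5% TFA. A zero-time mix served as 100%. Peptide was measured by C18 HPLC-UV. Run in duplicate.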

chymotrypsin = conditions: ref Werle et al. (2006); cited from earlier work
pepsin = conditions: ref Werle et al. (2006); cited from earlier work
[3] = SBTI at the levels found in the tested formulations; ref Hernández-Ledesma and Hsieh, 2017; Burshtein et al. 2018b; cited from earlier work
[4] = 50 mM Tris buffer without protease, pH 6.5

Compound | degradation by GIT protease trypsin (trypsin) | effect of aminopeptidase N on the degradation of hPTH(1–34) (aminopeptidase N) | effect of elastase on the degradation of hPTH(1–34) (elastase) | effect of membrane-bound peptidases on the degradation of hPTH(1–34) [1] | remaining at 0.25 h, 0.5 mg/mL [2, 4] [%] | remaining at 0.5 h, 0.5 mg/mL [2, 4] [%] | remaining at 1 h, 0.5 mg/mL [2, 4] [%] | stability of hPTH(1–34) alone ([2]; no protease, no SBTI, 50 mM Tris buffer pH 6.5, 37 °C, HPLC-UV, n = 2) | degradation by GIT protease chymotrypsin (chymotrypsin) | degradation by GIT protease pepsin (pepsin) | tolerability in human trials [3]
CC[C@H](C)[C@H](NC(=O)[C@H](CCC(=O)O)NC(=O)[C@H](CO)NC(=O)[C@@H](NC(=O)[C@@H](N)CO)C(C)C)C(=O)N[C@@H](CCC(N)=O)C(=O)N[C@@H](CC(C)C)C(=O)N[C@@H](CCSC)C(=O)N[C@@H](Cc1cnc[nH]1)C(=O)N[C@@H](CC(N)=O)C(=O)N[C@@H](CC(C)C)C(=O)NCC(=O)N[C@@H](CCCCN)C(=O)N[C@@H](Cc1cnc[nH]1)C(=O)N[C@@H](CC(C)C)C(=O)N[C@@H](CC(N)=O)C(=O)N[C@@H](CO)C(=O)N[C@@H](CCSC)C(=O)N[C@@H](CCC(=O)O)C(=O)N[C@@H](CCCN=C(N)N)C(=O)N[C@H](C(=O)N[C@@H](CCC(=O)O)C(=O)N[C@@H](Cc1c[nH]c2ccccc12)C(=O)N[C@@H](CC(C)C)C(=O)N[C@@H](CCCN=C(N)N)C(=O)N[C@@H](CCCCN)C(=O)N[C@@H](CCCCN)C(=O)N[C@@H](CC(C)C)C(=O)N[C@@H](CCC(N)=O)C(=O)N[C@@H](CC(=O)O)C(=O)N[C@H](C(=O)N[C@@H](Cc1cnc[nH]1)C(=O)N[C@@H](CC(N)=O)C(=O)N[C@@H](Cc1ccccc1)C(=O)O)C(C)C)C(C)C [hPTH(1–34), teriparatide] | rapidly degraded | very limited effect | very limited effect | very limited effect | 100 | 100 | 100 | stable for at least one hour | rapidly degraded | rapidly degraded | 
soybean trypsin inhibitor [SBTI] |  |  |  |  |  |  |  |  |  |  | well tolerated
